Published values gathered from unrelated publications.
Compare with care: the assays were run in different laboratories.
Organism: Escherichia coli
Effect on: microbial growth

For `CN[C@@H]1[C@H](O)[C@H](NC)[C@H]2O[C@@]3(O)C(=O)C[C@@H](C)O[C@H]3O[C@@H]2[C@H]1O`, the MIC was 25 µg/mL (broth dilution; K12; K12).
`CSc1ccc(/C=C/c2cc(/C=C3\Sc4ccccc4N3CCCN3CCCC3)c3ccccc3[n+]2C)cc1.[I-]` gave an MIC of 32 µg/mL (broth dilution; ATCCBAA2469).
The MIC of `COC(=O)c1cc(-c2cccc(NC(=O)Nc3ccccc3F)c2)on1` is reported as over 64 µg/mL (broth dilution; ATCC25922).
`CC1CCN(CCCN2/C(=C/c3cc[n+](C)c4ccccc34)Sc3ccccc32)CC1.[I-]` gave an MIC of 0.5 µg/mL (broth dilution; ATCCBAA2469).
`CC1(C)S[C@@H]2[C@H](NC(=O)[C@H](N)c3ccccc3)C(=O)N2[C@H]1C(=O)O` gave an MIC of 32 µg/mL (broth dilution; MDR; 16 h).
The MIC of `COC(=O)c1cc(-c2cccc(NC(=O)Nc3c(C)cccc3C)c2)on1` is reported as over 64 µg/mL (broth dilution; ATCC25922).
For `COc1cccc(OC)c1C(=O)N[C@@H]1C(=O)N2[C@@H]1SC(C)(C)[C@@H]2C(=O)O`, the MIC was over 2050 µg/mL (broth dilution; ATCCBAA2469).
`CCCCCCC#Cc1cncc(-c2nnc(Sc3ccc([N+](=O)[O-])cc3[N+](=O)[O-])n2C)c1` gave an MIC of at least 20 µg/mL.
`C[n+]1ccc(/C=C2\Sc3ccccc3N2CCCN2CCCCC2)c2ccccc21.[I-]` has an MIC of 4 µg/mL (broth dilution; ATCCBAA2469).
`CN[C@H](CC(C)C)C(=O)N[C@H]1C(=O)N[C@@H](CC(N)=O)C(=O)N[C@H]2C(=O)N[C@H]3C(=O)N[C@H](C(=O)N[C@H](C(=O)O)c4cc(O)cc(O)c4-c4cc3ccc4O)[C@H](O)c3ccc(c(Cl)c3)Oc3cc2cc(c3O[C@@H]2O[C@H](CO)[C@@H](O)[C@H](O)[C@H]2O[C@H]2C[C@](C)(N)[C@H](O)[C@H](C)O2)Oc2ccc(cc2Cl)[C@H]1O` gave an MIC of over 32 µg/mL (ATCC10798).
The MIC of `C[n+]1c(/C=C/c2ccc(O)cc2)cc(/C=C2\Sc3ccccc3N2CCCN2CCOCC2)c2ccccc21.[I-]` is reported as 8 µg/mL (broth dilution; ATCCBAA2469).
For `CCCCCCCCCCCC(=O)OC[C@H]1O[C@@H](n2cc(C)c(=O)[nH]c2=O)C[C@@H]1O`, the MIC was 2 µg/mL (broth dilution).
`COC(=O)c1cc(-c2cccc(NC(=O)Nc3cccc(Cl)c3)c2)on1` gave an MIC of over 64 µg/mL (broth dilution; ATCC25922).
The MIC of `CC(=O)C1=C(O)C(CC(C)C)NC1=O` (stereo not drawn) is reported as over 200 µg/mL (K12; K12).
With `COC(=O)c1cc(-c2cccc(NC(=O)Nc3cccc(C(F)(F)F)c3)c2)on1` the MIC was over 64 µg/mL (broth dilution; ATCC25922).
The MIC of `Fc1c(F)c(F)c(-c2c(F)c(F)c(F)c(F)c2F)c(F)c1F` is reported as over 250 µg/mL (ATCC25922).
With `COC(=O)c1cc(-c2ccc(OC)c(NC(=O)Nc3ccc(Cl)c(Cl)c3)c2)on1` the MIC was over 64 µg/mL (broth dilution; ATCC25922).
`CNC(C)C1CCC(N)C(OC2C(N)CC(N)C(OC3OCC(C)(O)C(NC)C3O)C2O)O1` (stereo not drawn) gave an MIC of 6 µM (broth dilution; R477100).
